Source: article PMC7004521 (Cancer Science, 2019)

Assay: Adverse events suspected to be study drug related, phase 1 study
Type: in vivo, human
Details: for Peripheral edema, all grades / Peripheral edema, grade 3/4 / Pyrexia, all grades / Pyrexia, grade 3/4 / Stomatitis, all grades / Stomatitis, grade 3/4 / Thrombocytopenia, all grades / Thrombocytopenia, grade 3/4 / Total protein decreased, all grades / Total protein decreased, grade 3/4 / Upper abdominal pain, all grades / Upper abdominal pain, grade 3/4 / Vomiting, all grades / Vomiting, grade 3/4 / ALT increased, all grades / ALT increased, grade 3/4 / AST increased, all grades / Amylase increased, all grades / Amylase increased, grade 3/4 / Asthenia, all grades / Asthenia, grade 3/4 / Blood bilirubin increased, all grades / Blood bilirubin increased, grade 3/4 / Blood creatinine increased, all grades / Blood creatinine increased, grade 3/4 / Constipation, all grades / Constipation, grade 3/4 / Decreased appetite, all grades / Decreased appetite, grade 3/4 / Diarrhea, all grades / Diarrhea, grade 3/4 / Dizziness, all grades / Dizziness, grade 3/4 / Dyspepsia, all grades / Dyspepsia, grade 3/4 / Fatigue, all grades / Fatigue, grade 3/4 / Headache, all grades / Headache, grade 3/4 / Hypoalbuminemia, all grades / Hypoalbuminemia, grade 3/4 / Lipase increased, all grades / Lipase increased, grade 3/4 / Localized edema, all grades / Localized edema, grade 3/4 / Maculo‐papular rash, all grades / Maculo‐papular rash, grade 3/4 / Myalgia, all grades / Myalgia, grade 3/4 / Nausea, all grades / Nausea, grade 3/4 / Odynophagia, all grades / Odynophagia, grade 3/4: drug-related
Method in brief: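 Adult patients with advanced solid tumours and confirmed MET dysregulation took oral capsules twice daily from 100 up to 600 mg in escalation, or 400 mg bid tablets, in 28-day cycles. Expansion was 600 mg bid capsules, with a switch to 400 mg bid tablets allowed. Patients were included if they had ≥1 dose and ≥1 valid post-baseline safety assessment. Events were graded by CTCAE v4.0.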

[1] = expansion RP2D gastric cancer n=9

CNC(=O)c1ccc(-c2cnc3ncc(Cc4ccc5ncccc5c4)n3n2)cc1F [capmatinib]
Peripheral edema, all grades (expansion RP2D HCC n=11): 3 (27) n (%) | Peripheral edema, grade 3/4 (expansion RP2D HCC n=11): 0 n (%) | Pyrexia, all grades (expansion RP2D HCC n=11): 0 n (%) | Pyrexia, grade 3/4 (expansion RP2D HCC n=11): 0 n (%) | Stomatitis, all grades (expansion RP2D HCC n=11): 0 n (%) | Stomatitis, grade 3/4 (expansion RP2D HCC n=11): 0 n (%) | Thrombocytopenia, all grades (expansion RP2D HCC n=11): 1 (9) n (%) | Thrombocytopenia, grade 3/4 (expansion RP2D HCC n=11): 0 n (%) | Total protein decreased, all grades (expansion RP2D HCC n=11): 0 n (%) | Total protein decreased, grade 3/4 (expansion RP2D HCC n=11): 0 n (%) | Upper abdominal pain, all grades (expansion RP2D HCC n=11): 0 n (%) | Upper abdominal pain, grade 3/4 (expansion RP2D HCC n=11): 0 n (%) | Vomiting, all grades (expansion RP2D HCC n=11): 3 (27) n (%) | Vomiting, grade 3/4 (expansion RP2D HCC n=11): 1 (9) n (%) | ALT increased, all grades [1]: 1 (11) n (%) | ALT increased, grade 3/4 [1]: 1 (11) n (%) | AST increased, all grades [1]: 1 (11) n (%) | Amylase increased, all grades [1]: 0 n (%) | Amylase increased, grade 3/4 [1]: 0 n (%) | Asthenia, all grades [1]: 0 n (%) | Asthenia, grade 3/4 [1]: 0 n (%) | Blood bilirubin increased, all grades [1]: 0 n (%) | Blood bilirubin increased, grade 3/4 [1]: 0 n (%) | Blood creatinine increased, all grades [1]: 0 n (%) | Blood creatinine increased, grade 3/4 [1]: 0 n (%) | Constipation, all grades [1]: 0 n (%) | Constipation, grade 3/4 [1]: 0 n (%) | Decreased appetite, all grades [1]: 0 n (%) | Decreased appetite, grade 3/4 [1]: 0 n (%) | Diarrhea, all grades [1]: 0 n (%) | Diarrhea, grade 3/4 [1]: 0 n (%) | Dizziness, all grades [1]: 0 n (%) | Dizziness, grade 3/4 [1]: 0 n (%) | Dyspepsia, all grades [1]: 0 n (%) | Dyspepsia, grade 3/4 [1]: 0 n (%) | Fatigue, all grades [1]: 3 (33) n (%) | Fatigue, grade 3/4 [1]: 1 (11) n (%) | Headache, all grades [1]: 1 (11) n (%) | Headache, grade 3/4 [1]: 0 n (%) | Hypoalbuminemia, all grades [1]: 0 n (%) | Hypoalbuminemia, grade 3/4 [1]: 0 n (%) | Lipase increased, all grades [1]: 0 n (%) | Lipase increased, grade 3/4 [1]: 0 n (%) | Localized edema, all grades [1]: 0 n (%) | Localized edema, grade 3/4 [1]: 0 n (%) | Maculo‐papular rash, all grades [1]: 0 n (%) | Maculo‐papular rash, grade 3/4 [1]: 0 n (%) | Myalgia, all grades [1]: 0 n (%) | Myalgia, grade 3/4 [1]: 0 n (%) | Nausea, all grades [1]: 0 n (%) | Nausea, grade 3/4 [1]: 0 n (%) | Odynophagia, all grades [1]: 0 n (%) | Odynophagia, grade 3/4 [1]: 0 n (%) | Peripheral edema, all grades [1]: 3 (33) n (%) | Peripheral edema, grade 3/4 [1]: 0 n (%) | Pyrexia, all grades [1]: 0 n (%) | Pyrexia, grade 3/4 [1]: 0 n (%) | Stomatitis, all grades [1]: 0 n (%) | Stomatitis, grade 3/4 [1]: 0 n (%) | Thrombocytopenia, all grades [1]: 1 (11) n (%) | Thrombocytopenia, grade 3/4 [1]: 1 (11) n (%) | Total protein decreased, all grades [1]: 0 n (%) | Total protein decreased, grade 3/4 [1]: 0 n (%) | Upper abdominal pain, all grades [1]: 0 n (%) | Upper abdominal pain, grade 3/4 [1]: 0 n (%) | Vomiting, all grades [1]: 0 n (%) | Vomiting, grade 3/4 [1]: 0 n (%) | ALT increased, all grades (expansion RP2D other n=18): 1 (6) n (%) | ALT increased, grade 3/4 (expansion RP2D other n=18): 1 (6) n (%) | AST increased, all grades (expansion RP2D other n=18): 2 (11) n (%) | Amylase increased, all grades (expansion RP2D other n=18): 0 n (%) | Amylase increased, grade 3/4 (expansion RP2D other n=18): 0 n (%) | Asthenia, all grades (expansion RP2D other n=18): 1 (6) n (%) | Asthenia, grade 3/4 (expansion RP2D other n=18): 0 n (%) | Blood bilirubin increased, all grades (expansion RP2D other n=18): 0 n (%) | Blood bilirubin increased, grade 3/4 (expansion RP2D other n=18): 0 n (%) | Blood creatinine increased, all grades (expansion RP2D other n=18): 1 (6) n (%) | Blood creatinine increased, grade 3/4 (expansion RP2D other n=18): 0 n (%) | Constipation, all grades (expansion RP2D other n=18): 1 (6) n (%) | Constipation, grade 3/4 (expansion RP2D other n=18): 0 n (%) | Decreased appetite, all grades (expansion RP2D other n=18): 2 (11) n (%) | Decreased appetite, grade 3/4 (expansion RP2D other n=18): 0 n (%) | Diarrhea, all grades (expansion RP2D other n=18): 3 (17) n (%) | Diarrhea, grade 3/4 (expansion RP2D other n=18): 0 n (%) | Dizziness, all grades (expansion RP2D other n=18): 1 (6) n (%) | Dizziness, grade 3/4 (expansion RP2D other n=18): 0 n (%) | Dyspepsia, all grades (expansion RP2D other n=18): 2 (11) n (%) | Dyspepsia, grade 3/4 (expansion RP2D other n=18): 0 n (%) | Fatigue, all grades (expansion RP2D other n=18): 3 (17) n (%) | Fatigue, grade 3/4 (expansion RP2D other n=18): 0 n (%) | Headache, all grades (expansion RP2D other n=18): 0 n (%) | Headache, grade 3/4 (expansion RP2D other n=18): 0 n (%) | Hypoalbuminemia, all grades (expansion RP2D other n=18): 1 (6) n (%) | Hypoalbuminemia, grade 3/4 (expansion RP2D other n=18): 0 n (%) | Lipase increased, all grades (expansion RP2D other n=18): 1 (6) n (%) | Lipase increased, grade 3/4 (expansion RP2D other n=18): 0 n (%) | Localized edema, all grades (expansion RP2D other n=18): 2 (11) n (%) | Localized edema, grade 3/4 (expansion RP2D other n=18): 0 n (%) | Maculo‐papular rash, all grades (expansion RP2D other n=18): 2 (11) n (%) | Maculo‐papular rash, grade 3/4 (expansion RP2D other n=18): 0 n (%) | Myalgia, all grades (expansion RP2D other n=18): 2 (11) n (%) | Myalgia, grade 3/4 (expansion RP2D other n=18): 0 n (%) | Nausea, all grades (expansion RP2D other n=18): 6 (33) n (%) | Nausea, grade 3/4 (expansion RP2D other n=18): 0 n (%) | Odynophagia, all grades (expansion RP2D other n=18): 0 n (%) | Odynophagia, grade 3/4 (expansion RP2D other n=18): 0 n (%) | Peripheral edema, all grades (expansion RP2D other n=18): 4 (22) n (%) | Peripheral edema, grade 3/4 (expansion RP2D other n=18): 0 n (%) | Pyrexia, all grades (expansion RP2D other n=18): 0 n (%) | Pyrexia, grade 3/4 (expansion RP2D other n=18): 0 n (%) | Stomatitis, all grades (expansion RP2D other n=18): 1 (6) n (%) | Stomatitis, grade 3/4 (expansion RP2D other n=18): 0 n (%) | Thrombocytopenia, all grades (expansion RP2D other n=18): 0 n (%) | Thrombocytopenia, grade 3/4 (expansion RP2D other n=18): 0 n (%) | Total protein decreased, all grades (expansion RP2D other n=18): 0 n (%) | Total protein decreased, grade 3/4 (expansion RP2D other n=18): 0 n (%) | Upper abdominal pain, all grades (expansion RP2D other n=18): 0 n (%) | Upper abdominal pain, grade 3/4 (expansion RP2D other n=18): 0 n (%) | Vomiting, all grades (expansion RP2D other n=18): 4 (22) n (%) | Vomiting, grade 3/4 (expansion RP2D other n=18): 0 n (%) | lipase increase, grade 3 or 4 (suspected study drug‐related, dose‐expansion cohorts): 5%
